Among the data in ChEMBL document CHEMBL1137555, “Aminocyclohexylsulfonamides: discovery of metabolically stable alpha(1a/1d)-selective adrenergic receptor antagonists for the treatment of benign prostatic hyperplasia/lower urinary tract symptoms (BPH/LUTS)” (Bioorg Med Chem Lett, 2007) are half-life and Ki values, retold here.

As a reminder, the half-life is the time in which the quantity being followed falls by half. The low end stands for rapid decline, the high end for slow decline. What is called Ki is the dissociation constant of the complex between target and ligand, obtained from inhibition or displacement. Low values mean tighter binding, high ones weaker binding.

Data set [1] can be described thus: Metabolic stability in human liver microsomes. The format is ADME, Microsome. The method in brief:
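Human liver microsomal metabolism assay; read-out was half-life (T1/2, min).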
Background: Liver microsomes are vesicles of endoplasmic reticulum, rich in cytochrome P450 enzymes.

The target in data set [2] is D(2) dopamine receptor (Homo sapiens, UniProt P14416). The data set is described as follows: Binding affinity to human cloned dopamine D2 receptor.
Data set [3] has as its target T1, Alpha-1B adrenergic receptor (Homo sapiens, UniProt P35368).
T1 sequence (P35368 whole entry): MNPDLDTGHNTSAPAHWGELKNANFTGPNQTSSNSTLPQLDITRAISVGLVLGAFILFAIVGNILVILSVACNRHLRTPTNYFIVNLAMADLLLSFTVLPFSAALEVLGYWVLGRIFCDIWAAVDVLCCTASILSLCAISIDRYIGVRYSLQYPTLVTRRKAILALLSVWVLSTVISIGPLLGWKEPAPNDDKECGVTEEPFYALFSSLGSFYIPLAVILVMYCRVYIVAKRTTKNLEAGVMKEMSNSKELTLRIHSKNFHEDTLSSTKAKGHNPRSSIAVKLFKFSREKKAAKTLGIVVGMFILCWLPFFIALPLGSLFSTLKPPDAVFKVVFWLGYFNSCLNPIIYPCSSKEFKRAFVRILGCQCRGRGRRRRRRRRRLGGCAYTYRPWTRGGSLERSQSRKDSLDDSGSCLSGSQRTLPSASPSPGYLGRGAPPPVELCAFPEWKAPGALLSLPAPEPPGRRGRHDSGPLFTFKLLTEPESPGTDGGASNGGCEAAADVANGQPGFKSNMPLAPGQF
Description: Binding affinity to human cloned adrenergic alpha-1b receptor.

The target in data set [4] is T2, Alpha-1D adrenergic receptor (Homo sapiens, UniProt P25100).
T2 sequence (P25100 whole entry): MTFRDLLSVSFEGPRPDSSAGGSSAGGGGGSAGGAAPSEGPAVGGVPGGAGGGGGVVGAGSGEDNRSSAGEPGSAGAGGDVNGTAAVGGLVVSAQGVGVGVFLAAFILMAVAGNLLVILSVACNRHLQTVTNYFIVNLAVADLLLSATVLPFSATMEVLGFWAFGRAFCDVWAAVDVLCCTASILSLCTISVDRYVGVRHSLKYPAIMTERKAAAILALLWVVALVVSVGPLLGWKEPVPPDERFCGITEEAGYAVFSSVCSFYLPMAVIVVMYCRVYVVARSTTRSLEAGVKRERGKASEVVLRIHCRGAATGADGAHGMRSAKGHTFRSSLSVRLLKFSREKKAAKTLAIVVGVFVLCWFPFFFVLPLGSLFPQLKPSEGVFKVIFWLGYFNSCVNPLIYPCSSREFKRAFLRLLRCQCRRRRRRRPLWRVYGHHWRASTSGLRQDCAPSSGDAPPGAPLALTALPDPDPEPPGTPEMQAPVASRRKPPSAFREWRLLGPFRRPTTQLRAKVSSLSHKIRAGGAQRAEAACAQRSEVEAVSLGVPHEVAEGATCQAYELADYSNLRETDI
Description: Binding affinity to human cloned adrenergic alpha-1d receptor.

In data set [5] the target is T3, Alpha-1A adrenergic receptor (Homo sapiens, UniProt P35348).
T3 sequence (P35348 whole entry): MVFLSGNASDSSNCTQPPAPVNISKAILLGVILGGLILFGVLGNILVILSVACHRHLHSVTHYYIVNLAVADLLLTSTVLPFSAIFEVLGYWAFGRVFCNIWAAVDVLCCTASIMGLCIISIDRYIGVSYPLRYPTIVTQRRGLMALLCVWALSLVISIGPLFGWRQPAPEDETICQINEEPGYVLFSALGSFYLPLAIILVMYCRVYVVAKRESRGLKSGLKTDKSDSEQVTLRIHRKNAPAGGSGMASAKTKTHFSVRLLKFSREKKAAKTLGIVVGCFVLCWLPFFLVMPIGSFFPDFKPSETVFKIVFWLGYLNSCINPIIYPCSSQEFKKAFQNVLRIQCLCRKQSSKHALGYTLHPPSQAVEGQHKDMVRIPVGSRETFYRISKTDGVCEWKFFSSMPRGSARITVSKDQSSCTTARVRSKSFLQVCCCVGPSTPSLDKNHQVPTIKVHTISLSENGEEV
The data set is described as follows: Binding affinity to human cloned adrenergic Alpha-1A receptor.

Chain of D(2) dopamine receptor (P14416 whole entry): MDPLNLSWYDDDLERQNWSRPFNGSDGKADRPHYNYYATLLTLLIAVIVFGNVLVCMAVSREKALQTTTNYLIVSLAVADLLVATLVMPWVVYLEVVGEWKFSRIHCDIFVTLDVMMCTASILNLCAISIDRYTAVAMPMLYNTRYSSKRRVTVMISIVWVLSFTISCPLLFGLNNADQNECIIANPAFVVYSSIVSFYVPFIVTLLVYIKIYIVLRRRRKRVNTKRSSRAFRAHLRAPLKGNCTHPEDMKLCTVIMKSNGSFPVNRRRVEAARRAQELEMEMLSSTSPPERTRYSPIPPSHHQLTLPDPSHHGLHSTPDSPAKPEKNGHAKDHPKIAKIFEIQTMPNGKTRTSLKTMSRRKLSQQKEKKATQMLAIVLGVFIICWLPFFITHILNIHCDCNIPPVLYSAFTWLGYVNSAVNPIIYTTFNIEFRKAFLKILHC

In data set [1], `COc1ccc(S(=O)(=O)N[C@H]2CC[C@@H](N3CCC(c4ccccc4OCC(F)(F)F)CC3)CC2)cc1OC` gave a half-life of 56 min.
For `COc1ccc(S(=O)(=O)N[C@H]2CC[C@@H](N3CCC(c4ccccc4OC4CC4)CC3)CC2)cc1OC`, the half-life in data set [1] was 18 min.
Consider `COc1ccc(F)cc1S(=O)(=O)N[C@H]1CC[C@@H](N2CCN(c3ccccc3OC(C)C)CC2)CC1`, for which, in data set [1], the half-life is under 2 min.
Still for that read-out and setting: for `COc1ccc(Cl)cc1S(=O)(=O)N[C@H]1CC[C@@H](N2CCN(c3ccccc3OC(C)C)CC2)CC1` the value was under 2 min; for `CC(C)Oc1ccccc1N1CCN([C@H]2CC[C@@H](NS(=O)(=O)c3ccc(S(C)(=O)=O)cc3)CC2)CC1`, 2.5 min.
On to `CCN([C@H]1CC[C@H](N2CCN(c3ccccc3OC(C)C)CC2)CC1)S(=O)(=O)c1ccc(OC)c(OC)c1`, for which, in data set [2], the Ki stood at 2.7 nM.
For `COc1ccc(S(=O)(=O)N[C@H]2CC[C@H](N3CCN(c4ccccc4OCC(F)(F)F)CC3)CC2)cc1OC`, the inhibitory constant (Ki) amounted to 39 nM in data set [3] and 114 nM in data set [2].
`COc1ccc(S(=O)(=O)N[C@H]2CC[C@@H](N3CCC(c4ccccc4OCC(F)F)CC3)CC2)cc1OC`: the Ki in data set [3] is 278 nM; in data set [2] it was 228 nM; in data set [4] it was 8.6 nM. Further, the half-life in data set [1] worked out at 21 min.
Regarding `COc1ccc(S(=O)(=O)N[C@H]2CC[C@@H](N3CCC(c4ccccc4OC(C)C)CC3)CC2)cc1OC`, the inhibition constant Ki in data set [3] amounted to 151 nM; in data set [5] it was 1.8 nM; in data set [2], 165 nM; in data set [4], 1.7 nM. The half-life in data set [1] turned out to be 12 min.
In data set [1], `CC(C)Oc1ccccc1N1CCN([C@H]2CC[C@@H](NS(=O)(=O)c3ccc(Cl)cc3Cl)CC2)CC1` showed a half-life of 3.5 min.
With `COc1ccc(S(=O)(=O)N[C@H]2CC[C@@H](N3CCN(c4ccccc4OC(C)C)CC3)CC2)cc1OC`, the Ki in data set [3] was 106 nM; in data set [2] it was 136 nM; in data set [4] it was 0.68 nM. Besides, the half-life in data set [1] was determined as 4.9 min.
In data set [1], `COc1ccc(C)cc1S(=O)(=O)N[C@H]1CC[C@@H](N2CCN(c3ccccc3OC(C)C)CC2)CC1` registered a half-life of under 2 min.
Molecule `CCN([C@H]1CC[C@@H](N2CCN(c3ccccc3OC(C)C)CC2)CC1)S(=O)(=O)c1ccc(OC)c(OC)c1` registered an inhibitory constant (Ki) in data set [2] of 113 nM.
With `COc1ccc(S(=O)(=O)N[C@H]2CC[C@@H](N3CCN(c4ccccc4OCC(F)(F)F)CC3)CC2)cc1OC`, the Ki was 86 nM in data set [3], 192 nM in data set [2] and 0.35 nM in data set [4]. This molecule displayed a half-life in data set [1] of 35 min.
For `COc1ccc(S(=O)(=O)N[C@H]2CC[C@@H](N3CCC(c4ccccc4OCCF)CC3)CC2)cc1OC`, the inhibition constant Ki in data set [2] came out at 330 nM. Also, in data set [1], the half-life turned out to be 20 min.
